What all share (format): functional
For test [1], the system named is Jurkat. The test is described as follows: Anticancer activity against human Jurkat cells assessed as viable cells at 10^-4 M after 24 hrs by XTT assay relative to control. The settings on record: read-out: Activity. The gist of the method: (§1)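 DLD-1, HepG2 and Jurkat cells were grown in low-glucose DMEM with 10% FBS, 1% L-glutamine, 100 IU/mL penicillin and streptomycin at 37 °C under 5% CO2. They were seeded at 10 × 10^4 cells/well and treated with a 10-fold dilution series from 10^-4 to 10^-8 M for 24 or 48 h. XTT was then added, absorbance read at 450 nm after 4 h, and viability expressed as % of untreated control (set to 100%).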
Background: Tetrazolium dyes change colour on reduction, which living cells bring about.

Test [2] concerns Jurkat. The test is described as follows: Anticancer activity against human Jurkat cells assessed as viable cells at 10^-5 M after 24 hrs by XTT assay relative to control. The settings on record: read-out: Activity. The method in brief:
as §1

Test [3] has as its system HepG2. The test is described as follows: Anticancer activity against human HepG2 cells assessed as viable cells at 10^-5 M after 24 hrs by XTT assay relative to control. The settings on record: HepG2, 24 h, read-out: Activity. The method in brief:
as §1

Test [4] deals with HepG2. The test is described as follows: Anticancer activity against human HepG2 cells assessed as viable cells at 10^-5 M after 48 hrs by XTT assay relative to control. The settings on record: HepG2, 48 h, read-out: Activity. The gist of the method: as §1
Test [5] deals with HepG2. Nature of the test: Anticancer activity against human HepG2 cells assessed as viable cells at 10^-4 M after 24 hrs by XTT assay relative to control. The settings on record: HepG2, 24 h, read-out: Activity. The method in brief:
as §1

The test system of test [6] is DLD-1. Nature of the test: Anticancer activity against human DLD1 cells assessed as viable cells at 10^-4 M after 24 hrs by XTT assay relative to control. The settings on record: DLD-1, 24 h, read-out: Activity. The gist of the method: as §1
For test [7], the system named is HepG2. Nature of the test: Anticancer activity against human HepG2 cells assessed as viable cells at 10^-4 M after 48 hrs by XTT assay relative to control. Conditions: HepG2, 48 h, read-out: Activity. The gist of the method:
as §1

Test [8] concerns DLD-1. Nature of the test: Anticancer activity against human DLD1 cells assessed as viable cells at 10^-5 M after 24 hrs by XTT assay relative to control. Conditions: DLD-1, 24 h, read-out: Activity. The gist of the method: as §1
For test [9], the system named is DLD-1. The test is described as follows: Anticancer activity against human DLD1 cells assessed as viable cells at 10^-4 M after 48 hrs by XTT assay relative to control. The settings on record: DLD-1, 48 h, read-out: Activity. The method in brief:
as §1

The subject of test [10] is Jurkat. The test is described as follows: Anticancer activity against human Jurkat cells assessed as viable cells at 10^-4 M after 48 hrs by XTT assay relative to control. The settings on record: read-out: Activity. The method in brief: as §1
Test [11] relates to DLD-1. The test is described as follows: Anticancer activity against human DLD1 cells assessed as viable cells at 10^-5 M after 48 hrs by XTT assay relative to control. Conditions: DLD-1, 48 h, read-out: Activity. The gist of the method: as §1
Test [12] has as its system Jurkat. Nature of the test: Anticancer activity against human Jurkat cells assessed as viable cells at 10^-5 M after 48 hrs by XTT assay relative to control. The settings on record: read-out: Activity. The method in brief:
as §1

For the compound `Cc1ccc(NC(=S)NC(=O)c2nn(-c3ccccc3)c(-c3ccccc3)c2C(=O)c2ccccc2)cc1`, the viability at 100 µM in the test with Jurkat [1] was found to be 30%; in the test on HepG2 [5], 49.2%; with DLD-1 [6], 57.1%; in the test with HepG2 [7], 25.9%; in the test on DLD-1 [9], 40.2%; in the test with Jurkat [10] it was 12.5%. For the same compound, the viability at 10 µM in the test with Jurkat [2] was 50.3%; in the test on HepG2 [3], 51.6%; in the test on HepG2 [4], 27.7%; with DLD-1 [8] it was 65.1%; in the test with DLD-1 [11] it was 48.5%; in the test with Jurkat [12] it was 14.2%.
Consider `Cc1ccccc1NC(=S)NC(=O)c1nn(-c2ccccc2)c(-c2ccccc2)c1C(=O)c1ccccc1`, for which the viability at 100 µM with Jurkat [1] is 100%; with HepG2 [5] it was 29.1%; in the test on DLD-1 [6], 55.3%; in the test with HepG2 [7] it was 20.8%; in the test with DLD-1 [9], 41.3%; in the test with Jurkat [10], 76.6%. Besides, the viability at 10 µM is 100% in the test on Jurkat [2]; 33.3% in the test with HepG2 [3]; 22.8% with HepG2 [4]; 63.2% in the test with DLD-1 [8]; 45.6% with DLD-1 [11]; 51.2% in the test with Jurkat [12].
As to `COc1ccc(NC(=S)NC(=O)c2nn(-c3ccccc3)c(-c3ccccc3)c2C(=O)c2ccccc2)cc1`, the viability at 100 µM came to 31.1% in the test with Jurkat [1]; 36.5% in the test with HepG2 [5]; 71.2% with DLD-1 [6]; 22.6% in the test on HepG2 [7]; 62.1% with DLD-1 [9]; 8.98% in the test on Jurkat [10]. Moreover, the viability at 10 µM came out at 37.8% in the test with Jurkat [2]; 42% in the test with HepG2 [3]; 27.9% in the test on HepG2 [4]; 80.5% in the test on DLD-1 [8]; 68.2% in the test with DLD-1 [11]; 87.5% in the test on Jurkat [12].
In the case of `O=C(NC(=S)Nc1ccc(F)cc1)c1nn(-c2ccccc2)c(-c2ccccc2)c1C(=O)c1ccccc1`, the viability at 100 µM in the test with Jurkat [1] was determined as 100%; in the test on HepG2 [5] it was 50.1%; with DLD-1 [6], 62.5%; with HepG2 [7], 23.6%; with DLD-1 [9], 51.5%; with Jurkat [10], 67.6%. Also, the viability at 10 µM is 100% in the test with Jurkat [2]; 54.2% in the test with HepG2 [3]; 30.1% in the test with HepG2 [4]; 75.1% in the test on DLD-1 [8]; 60.2% in the test with DLD-1 [11]; 47.8% with Jurkat [12].
Take `O=C(NC(=S)Nc1ccc(Cl)cc1)c1nn(-c2ccccc2)c(-c2ccccc2)c1C(=O)c1ccccc1`: the viability at 100 µM in the test with Jurkat [1] is 57.3%; in the test on HepG2 [5] it was 49.5%; in the test with DLD-1 [6] it was 60.5%; in the test on HepG2 [7], 24.8%; in the test with DLD-1 [9], 49.2%; with Jurkat [10] it was 24.2%. Moreover, the viability at 10 µM came out at 56.3% in the test with Jurkat [2]; 53.7% with HepG2 [3]; 24.9% in the test with HepG2 [4]; 73.3% in the test on DLD-1 [8]; 55.2% with DLD-1 [11]; 90% in the test on Jurkat [12].
As to `O=C(NC(=S)Nc1ccc(Br)cc1)c1nn(-c2ccccc2)c(-c2ccccc2)c1C(=O)c1ccccc1`, the viability at 100 µM in the test with Jurkat [1] worked out at 78.1%; in the test on HepG2 [5], 55.2%; in the test with DLD-1 [6], 65.2%; with HepG2 [7] it was 27.2%; in the test on DLD-1 [9], 50.1%; with Jurkat [10] it was 40.1%. For the same compound, the viability at 10 µM with Jurkat [2] amounted to 100%; with HepG2 [3] it was 51.5%; in the test on HepG2 [4] it was 27.8%; in the test with DLD-1 [8] it was 78.1%; in the test with DLD-1 [11], 62.5%; with Jurkat [12], 87.5%.
For `O=C(NC(=S)Nc1cccc2ccccc12)c1nn(-c2ccccc2)c(-c2ccccc2)c1C(=O)c1ccccc1`, the viability at 100 µM in the test with Jurkat [1] amounted to 36.4%; with HepG2 [5] it was 78.7%; with DLD-1 [6], 74.2%; in the test on HepG2 [7], 49.9%; in the test with DLD-1 [9], 70.6%; in the test on Jurkat [10], 8.24%. Further, the viability at 10 µM was 46% in the test on Jurkat [2]; 85.5% in the test with HepG2 [3]; 51.2% in the test on HepG2 [4]; 82.2% in the test on DLD-1 [8]; 75.5% in the test on DLD-1 [11]; 14.5% with Jurkat [12].
For `NC(=O)c1ccc(NC(=S)NC(=O)c2nn(-c3ccccc3)c(-c3ccccc3)c2C(=O)c2ccccc2)cc1`, the viability at 100 µM was found to be 100% in the test with Jurkat [1]; 38.1% with HepG2 [5]; 100% in the test on DLD-1 [6]; 22.9% in the test with HepG2 [7]; 96.6% with DLD-1 [9]; 39.2% in the test on Jurkat [10]. For the same compound, the viability at 10 µM in the test with Jurkat [2] came out at 100%; in the test on HepG2 [3], 44.2%; in the test on HepG2 [4], 27.3%; in the test on DLD-1 [8] it was 100%; in the test on DLD-1 [11], 95.2%; with Jurkat [12] it was 66.3%.
`O=C(NC(=S)NCc1ccccc1)c1nn(-c2ccccc2)c(-c2ccccc2)c1C(=O)c1ccccc1`: the viability at 100 µM was found to be 36.6% with Jurkat [1]; 49.2% in the test with HepG2 [5]; 64.2% with DLD-1 [6]; 39.8% in the test on HepG2 [7]; 55.9% in the test with DLD-1 [9]; 17.9% in the test on Jurkat [10]. Moreover, the viability at 10 µM with Jurkat [2] is 34.7%; in the test on HepG2 [3], 56.4%; in the test on HepG2 [4] it was 40.6%; with DLD-1 [8], 75.2%; in the test with DLD-1 [11], 65.5%; in the test with Jurkat [12] it was 23.1%.
For `O=C(NC(=S)Nc1ncccn1)c1nn(-c2ccccc2)c(-c2ccccc2)c1C(=O)c1ccccc1`, the viability at 100 µM came out at 86.2% in the test on Jurkat [1]; 44.3% in the test on HepG2 [5]; 80.4% with DLD-1 [6]; 28.8% in the test with HepG2 [7]; 75.5% in the test on DLD-1 [9]; 23.4% in the test with Jurkat [10]. The viability at 10 µM is 100% with Jurkat [2]; 51.1% in the test with HepG2 [3]; 31.2% with HepG2 [4]; 88.5% in the test on DLD-1 [8]; 81.4% with DLD-1 [11]; 28% in the test on Jurkat [12].
Regarding `O=C(NC(=S)Nc1ccccc1)c1nn(-c2ccccc2)c(-c2ccccc2)c1C(=O)c1ccccc1`, the viability at 100 µM in the test with Jurkat [1] was determined as 23.3%; in the test with HepG2 [5], 38.2%; with DLD-1 [6], 71.3%; with HepG2 [7] it was 21.8%; with DLD-1 [9], 60.6%; in the test with Jurkat [10], 6%. Besides, the viability at 10 µM is 30% in the test on Jurkat [2]; 42.1% with HepG2 [3]; 23.7% in the test with HepG2 [4]; 75.5% in the test on DLD-1 [8]; 55.4% in the test with DLD-1 [11]; 67.6% with Jurkat [12].

(Values after ChEMBL document CHEMBL2390889, “Synthesis and anticancer activity of acyl thioureas bearing pyrazole moiety” (2013).)
